Where two headings read alike, the source gives them in different places.
Assays:
[1] = assay type: in vivo, healthy subjects (human); details: for C max,IDeg,SD, mean estimate: serum, ELISA
Summary of the method: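 Fasted healthy adults (n=20) in a randomised, open-label, complete crossover received single SC doses of 0.4 U/kg, 13–21 days apart. Dosing was by syringe into a lifted skinfold of anterior thigh, lower abdominal wall or outer deltoid, each followed by a 24-h euglycaemic clamp (4.5 mmol/L). Serum was sampled over 120 h and assayed by compound-specific sandwich ELISA (LLOQ 20 pmol/L).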

[2] = 24-h euglycaemic clamp after a single SC dose; assay type: in vivo, healthy subjects (human)
[3] = cited from earlier work
[4] = single SC dose 0.4 U/kg in abdomen, 20 evaluations
[5] = single SC dose 0.4 U/kg in deltoid, 20 evaluations
[6] = single SC dose 0.4 U/kg in thigh, 19 evaluations
[7] = single SC dose 0.4 U/kg, ANOVA of log-transformed AUC
[8] = single SC dose 0.4 U/kg, ANOVA of log-transformed values

insulin degludec
Maximum concentration (C max,IDeg,SD) higher in deltoid or abdomen than in thigh ([1]; single SC dose 0.4 U/kg): 23–27%
C max,IDeg,SD, mean estimate [1, 4]: 2,388 pmol/L
C max,IDeg,SD, mean estimate [1, 5]: 2,462 pmol/L
C max,IDeg,SD, mean estimate [1, 6]: 1,938 pmol/L
AUCIDeg,0–120h,SD mean ratio [95 % CI], abdomen vs. deltoid [1, 7]: 1.01 [0.96–1.06]
AUCIDeg,0–120h,SD mean ratio [95 % CI], abdomen vs. thigh [1, 7]: 1.07 [1.03–1.11]
AUCIDeg,0–120h,SD mean ratio [95 % CI], deltoid vs. thigh [1, 7]: 1.06 [1.01–1.10]
C max,IDeg,SD mean ratio [95 % CI], abdomen vs. deltoid [1, 8]: 0.97 [0.84–1.12]
C max,IDeg,SD mean ratio [95 % CI], abdomen vs. thigh [1, 8]: 1.23 [1.07–1.42]
C max,IDeg,SD mean ratio [95 % CI], deltoid vs. thigh [1, 8]: 1.27 [1.08–1.49]
GIRmax,SD, mean estimate [2, 4]: 3.0 mg/(kg·min)
GIRmax,SD, mean estimate [2, 5]: 3.0 mg/(kg·min)
GIRmax,SD, mean estimate [2, 6]: 2.7 mg/(kg·min)
Time to reach steady state ([3]; once-daily injections): 2 to 3 days

insulin detemir
AUC higher following SC injection in abdomen or deltoid than in thigh [3]: approximately 10%

insulin glargine
Half-life after SC administration [3]: 12 h
